The record followed here is ChEMBL document CHEMBL1124605, “Synthesis and anthelmintic activity of a series of pyrazino[2,1-a][2]benzazepine derivatives” (1989).

Molecules are shown by their SMILES.

The test system of the first test is Taenia crassiceps. Briefly: 1 Minimum inhibitory concentration to prevent all movement of cysts and evaginated scoleces of in vitro Taenia crassiceps screen after 48 h. It is filed as functional. In outline: (§1)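 Taenia crassiceps cysts taken from mice, pepsin-treated (0.05% in HCl, pH 2.0, 5 min, 37 °C) and washed three times in Hank's balanced salt solution. Compound added as a methylcellulose suspension (final 10 μg/mL) in CMRL 1066-based medium with fetal calf serum, glucose, taurocholate, yeast extract, HEPES and antibiotics, at 37 °C. Invaginated and evaginated cysts scored at 24 and 48 h. Actives titrated for MIC.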
As to `O=C(C1CCCCC1)N1CC(=O)N2CCCc3ccccc3C2C1` (single isomer, unassigned; (-)) [EPSIPRANTEL], the MIC (commonly the lowest concentration found to suppress growth) was under 0.1 µg/mL.

The test system of a further test is Taenia crassiceps. Briefly: Minimum inhibitory concentration to prevent all movement of cysts and evaginated scoleces of in vitro Taenia crassiceps screen after 48 h. It is filed as functional. The procedure, abridged: as §1
For the compound `Cc1ccc(C(=O)N2CC(=O)N3CCCc4ccccc4C3C2)cc1` (stereo unspecified), the minimal inhibitory concentration (MIC) was at most 10 µg/mL.

`CC(=O)N1CC(=O)N2CCCc3ccccc3C2C1` (stereo unspecified) displayed an MIC of over 10 µg/mL. On the same count and under the same terms, for `O=C(c1ccc(F)cc1)N1CC(=O)N2CCCc3ccccc3C2C1` (stereo unspecified) the value was over 10 µg/mL; for `O=C(c1ccc([N+](=O)[O-])cc1)N1CC(=O)N2CCCc3ccccc3C2C1` (stereo unspecified), over 10 µg/mL. In turn, `CN(C)c1ccc(C(=O)N2CC(=O)N3CCCc4ccccc4C3C2)cc1` (stereo unspecified) registered a minimum inhibitory concentration (MIC) of over 10 µg/mL. `CC(C)C(=O)N1CC(=O)N2CCCc3ccccc3C2C1` (stereo unspecified) came in with an MIC of over 10 µg/mL.

`O=C(C1CCCCC1)N1CC(=S)N2CCCc3ccccc3C2C1` (stereo unspecified) yielded a minimum inhibitory concentration (MIC) of over 10 µg/mL.

Consider `Nc1cccc(C(=O)N2CC(=O)N3CCCc4ccccc4C3C2)c1` (stereo unspecified), for which the MIC is over 10 µg/mL.

Turning to `O=C(C1CCOCC1)N1CC(=O)N2CCCc3ccccc3C2C1` (stereo unspecified), the MIC is over 10 µg/mL.

`O=C(C1CCC1)N1CC(=O)N2CCCc3ccccc3C2C1` (stereo unspecified): the MIC is over 10 µg/mL.

Compound `O=C(C1CCCCCC1)N1CC(=O)N2CCCc3ccccc3C2C1` (stereo unspecified) displayed an MIC of over 10 µg/mL. Still for that read-out and setting: as for `O=C(c1cccc(Cl)c1)N1CC(=O)N2CCCc3ccccc3C2C1` (stereo unspecified), the figure is over 10 µg/mL; as for `O=C(c1cccc([N+](=O)[O-])c1)N1CC(=O)N2CCCc3ccccc3C2C1` (stereo unspecified), at most 10 µg/mL.

On to `O=C(c1cccnc1)N1CC(=O)N2CCCc3ccccc3C2C1` (stereo unspecified), for which the MIC was over 10 µg/mL.

In turn, `Cc1ccccc1C(=O)N1CC(=O)N2CCCc3ccccc3C2C1` (stereo unspecified) came in with an MIC of over 10 µg/mL. Same read-out and setting: for `Cl.O=C(C1CCCCC1)N1CCN2CCCc3ccccc3C2C1` (stereo unspecified) the value was over 10 µg/mL; for `O=C(c1ccc(Cl)cc1)N1CC(=O)N2CCCc3ccccc3C2C1` (stereo unspecified), over 10 µg/mL; for `Cc1cccc(C(=O)N2CC(=O)N3CCCc4ccccc4C3C2)c1` (stereo unspecified), over 10 µg/mL.

Compound `COc1ccc(C(=O)N2CC(=O)N3CCCc4ccccc4C3C2)cc1` (stereo unspecified) came in with a minimum inhibitory concentration (MIC) of over 10 µg/mL. Still for that read-out and setting: for `CCCCCC(=O)N1CC(=O)N2CCCc3ccccc3C2C1` (stereo unspecified) the value was over 10 µg/mL; for `COc1cc2c(cc1OC)C1CN(C(=O)C3CCCCC3)CC(=O)N1CCC2` (stereo unspecified), over 10 µg/mL. Same read-out and setting: as for `O=C(c1ccc(O)cc1)N1CC(=O)N2CCCc3ccccc3C2C1` (stereo unspecified), the figure is over 10 µg/mL; as for `O=C(C1CCCCC1)N1CC(=O)N2CCSc3ccccc3C2C1` (stereo unspecified), over 10 µg/mL; as for `O=C(C1CCCCC1)N1CC(=O)N2CCCc3ccccc3C2C1` (stereo unspecified) [EPSIPRANTEL], at most 0.1 µg/mL.

For the compound `O=C(C1CCCCC1)N1CC(=O)N2CCc3ccccc3C2C1` (stereo unspecified) [PRAZIQUANTEL], the MIC is at most 0.1 µg/mL.
